Assay [1] deals with Plasmodium falciparum. Briefly: (§1) In vitro antimalarial activity for chloroquine-resistant Plasmodium falciparum in schizont maturation assay. Format: functional, organism-based. Summed up:
(§2)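 P. falciparum (lab chloroquine-sensitive strains; resistant field isolate from Jagadalpur patients) in O+ human RBCs, RPMI 1640 + 10% human serum, 37 °C, 5% CO2; sorbitol-synchronized rings at 2% in erythrocytes. Double dilutions, duplicate wells, 24 h. Giemsa smears: mature schizonts counted among 200 asexual parasites; inhibition = (1 − Nt/Nc) × 100.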

In assay [2] the test system is Plasmodium falciparum. The assay can be described thus: (§3) In vitro antimalarial activity for chloroquine-sensitive Plasmodium falciparum in schizont maturation assay. It is filed as functional, organism-based. Summed up: as §2
Assay [3] relates to Plasmodium falciparum. The assay is described as §1. Format: functional. Summed up:
as §2

Assay [4] concerns Plasmodium falciparum. The assay is described as §3. Format: functional. Summed up: (§4)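 Chloroquine-sensitive P. falciparum, sorbitol-synchronized ring stages, cultured in O+ human RBCs in RPMI 1640 with 10% human serum at 37 °C under 5% CO2. Duplicate wells held erythrocytes at 2% ring-stage parasitaemia across double dilutions of compound. After 24 h, Giemsa smears were scored for mature schizonts among 200 asexual parasites. Inhibition was calculated as (1 − Nt/Nc)×100 against medium-only controls.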

Assay [5] deals with Plasmodium falciparum. Briefly: In vitro antimalarial activity as schizont maturation against drug-resistant Plasmodium falciparum. Format: functional. Summed up:
as §2

In assay [6] the test system is Plasmodium falciparum. The assay can be described thus: In vitro antimalarial activity as schizont maturation against drug-sensitive Plasmodium falciparum. It is filed as functional. Summed up: as §4

On to `O=C1NC2CCCC12` (stereo unspecified), for which the IC50 (usually the concentration needed to halve the response being measured) in the assay with Plasmodium falciparum [1] was 12.4 µM; in the assay on Plasmodium falciparum [2], 13.5 µM. Moreover, the figures for the concentration for an effect of 90% (IC90) with Plasmodium falciparum [3] and in the assay with Plasmodium falciparum [4] were 34.5 µM and 31.9 µM, respectively. Besides, the values for the 99% effect concentration (IC99) in the assay with Plasmodium falciparum [3] and in the assay on Plasmodium falciparum [4] were 48.7 µM and 42.2 µM, respectively.

In the case of `O=C1C2CC=CC=CC2N1Cc1ccccc1` (stereo unspecified), the IC50 with Plasmodium falciparum [1] and in the assay with Plasmodium falciparum [2] was 1.8 µM each time. Besides, the IC90 – broadly, the concentration at which the effect reaches the 90% level – in the assay on Plasmodium falciparum [3] was 2.9 µM; with Plasmodium falciparum [4], 2.8 µM. The IC99 – broadly, the concentration at which the effect reaches the 99% level – in the assay on Plasmodium falciparum [3] was determined as 3.3 µM; with Plasmodium falciparum [4], 3.2 µM.

Consider `O=C1NC2CCCCCCC12` (stereo unspecified), for which the IC50 worked out at 8.4 µM in the assay with Plasmodium falciparum [1] and 8.1 µM in the assay with Plasmodium falciparum [2]. Also, the IC90 in the assay with Plasmodium falciparum [3] came out at 33.9 µM; in the assay with Plasmodium falciparum [4] it was 33.7 µM. In addition, the concentration for an effect of 99% (IC99) in the assay with Plasmodium falciparum [3] is 54.8 µM; in the assay on Plasmodium falciparum [4], 51.2 µM.

With `O=C1NC2CC/C=C\CCC12` (stereo unspecified), the IC50 with Plasmodium falciparum [1] turned out to be 7.3 µM; in the assay on Plasmodium falciparum [2], 6.8 µM. The results for the IC90 with Plasmodium falciparum [3] and with Plasmodium falciparum [4] were 26.1 µM and 25.4 µM, respectively. The concentration for an effect of 99% (IC99) in the assay with Plasmodium falciparum [3] was 48.7 µM; in the assay on Plasmodium falciparum [4] it was 43.4 µM.

Regarding `O=C1C2CCCCCCC2N1Cc1ccccc1` (stereo unspecified), the results for the IC50 with Plasmodium falciparum [1] and with Plasmodium falciparum [2] were 7.9 µM and 8.1 µM, respectively. Besides, the 90% effect concentration (IC90) was found to be 19.4 µM in the assay on Plasmodium falciparum [3] and 18.8 µM in the assay on Plasmodium falciparum [4]. Also, the IC99 with Plasmodium falciparum [3] worked out at 27.4 µM; with Plasmodium falciparum [4], 25.2 µM.

Consider `O=C1C2CCCC2N1Cc1ccccc1` (stereo unspecified), for which the values for the half-inhibitory concentration (IC50) in the assay on Plasmodium falciparum [1] and in the assay on Plasmodium falciparum [2] were 7.4 µM and 6.5 µM, respectively. Further, the results for the IC90 in the assay on Plasmodium falciparum [3] and in the assay on Plasmodium falciparum [4] were 12.4 µM and 11.2 µM, respectively. The IC99 in the assay on Plasmodium falciparum [3] is 14.5 µM; in the assay on Plasmodium falciparum [4] it was 12.3 µM.

For the compound `O=C1C2CC=CCC2N1Cc1ccccc1` (stereo unspecified), the IC50 with Plasmodium falciparum [1] turned out to be 1.6 µM; with Plasmodium falciparum [2] it was 1.5 µM. In addition, the figures for the 90% effect concentration (IC90) in the assay on Plasmodium falciparum [3] and with Plasmodium falciparum [4] were 6.1 µM and 5.6 µM, respectively. The IC99 in the assay on Plasmodium falciparum [3] worked out at 6.4 µM; in the assay on Plasmodium falciparum [4], 6.1 µM.

As for `O=C1NC2CC=CCC12` (stereo unspecified), the concentration for half-maximal inhibition (IC50) was 8.7 µM in the assay on Plasmodium falciparum [1] and 9.1 µM in the assay on Plasmodium falciparum [2]. Besides, the 90% effect concentration (IC90) in the assay on Plasmodium falciparum [3] was determined as 21.2 µM; with Plasmodium falciparum [4] it was 19.3 µM. For the same compound, the IC99 is 25.3 µM with Plasmodium falciparum [3] and 23.2 µM in the assay on Plasmodium falciparum [4].

Compound `O=C1NC2C=CC=CCC12` (stereo unspecified) registered an IC50 in the assay with Plasmodium falciparum [1] of 4.6 µM. For the same compound, the 90% effect concentration (IC90) in the assay on Plasmodium falciparum [3] came out at 15.4 µM; with Plasmodium falciparum [4], 14.5 µM. Further, the figures for the concentration for an effect of 99% (IC99) with Plasmodium falciparum [3] and in the assay on Plasmodium falciparum [4] were 24.8 µM and 20.1 µM, respectively.

For `O=C1C2CC/C=C\CCC2N1Cc1ccccc1` (stereo unspecified), the IC50 is 5.8 µM with Plasmodium falciparum [1] and 5.4 µM in the assay on Plasmodium falciparum [2]. The IC90 was 11.4 µM with Plasmodium falciparum [3] and 10.7 µM in the assay on Plasmodium falciparum [4]. The IC99 in the assay on Plasmodium falciparum [3] amounted to 14.5 µM; with Plasmodium falciparum [4], 13.3 µM.

For the compound `CCN(CC)CCCC(C)Nc1ccnc2cc(Cl)ccc12` (stereo unspecified) [CHLOROQUINE], the IC90 in the assay with Plasmodium falciparum [5] came to 0.5 µM; in the assay with Plasmodium falciparum [6] it was 0.05 µM.

These data come from ChEMBL document CHEMBL1142002, “Design, synthesis and biological evaluation of novel bicyclic beta-lactams as potential antimalarials” (Bioorg Med Chem Lett, 2005).
